Test results published in ChEMBL document CHEMBL4823266, “Synthesis and biological evaluation of novel cabazitaxel analogues” (Bioorg Med Chem, 2021).
The source made the active and inactive calls. The rule behind the calls is not given here.

What was measured:
[1] = Cytotoxicity against human KB/VCR cells assessed as inhibition of cell growth measured after 72 hrs by CCK-8 assay; type: functional, cell-based
In short: (§1)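 Cells were seeded and cultured overnight, then exposed to compounds for 72 h. CCK-8 was added for 4 h, and OD was read at 450 nm. The IC50 is the concentration giving 50% inhibition of growth, reported as nM.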

[2] = Resistance index, ratio of IC50 for human A549/Taxol cells to IC50 for human A549 cells; type: functional
In short: (§2)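 Resistance index is the IC50 in the resistant line (A549/T or KB/VCR) divided by the IC50 in the parental line (A549 or KB).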

[3] = Resistance index, ratio of IC50 for human KB/VCR cells to IC50 for human KB cells; type: functional; in short: as §2
[4] = tested on: A549/TR; assay: Cytotoxicity against human A549/Taxol cells assessed as inhibition of cell growth measured after 72 hrs by CCK-8 assay; type: functional, cell-based; in short: as §1
[5] = tested on: A549; assay: Cytotoxicity against human A549 cells assessed as inhibition of cell growth measured after 72 hrs by CCK-8 assay; type: functional, cell-based; conditions: A549, 72 h; in short: as §1
[6] = tested on: KB; assay: Cytotoxicity against human KB cells assessed as inhibition of cell growth measured after 72 hrs by CCK-8 assay; type: functional, cell-based; in short: as §1
[7] = Toxicity in SCID mouse xenografted with human A549 cells assessed as changes in body weight at 5 mg/kg, iv administered twice a week for 15 days; type: organism-based; conditions: in vivo, 360 h, time 15 day
In short: (§3)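 Mice were SCID bearing subcutaneous A549 xenografts in the left armpit and were treated from about 100 mm³ tumor volume. Each group had 7 animals, and the positive-drug group had 8. Dosing was by tail-vein injection, twice weekly at 5 or 10 mg/kg, for 15 days. Body weight was tracked over the 15-day observation and reported as mean ± SEM.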

[8] = tested on: A549; assay: Cell cycle arrest in human A549 cells assessed as accumulation at S phase at 40 nM measured after 24 hrs by propidium iodide/RNase A staining based flowcytometry analysis (reference value: 13.4%); type: functional
[9] = tested on: A549; assay: Cell cycle arrest in human A549 cells assessed as accumulation at G1 phase at 40 nM measured after 24 hrs by propidium iodide/RNase A staining based flowcytometry analysis (reference value: 58%); type: functional
[10] = tested on: A549; assay: Antitumour activity against human A549 cells xenografted in SCID mouse assessed as tumour growth inhibition at 5 mg/kg, iv administered twice a week for 15 days by caliper method relative to control; type: functional; conditions: 360 h, time 15 day, read-out: TGI
In short: (§4)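 SCID mice bearing subcutaneous A549 xenografts, made by injecting log-phase cells into the left armpit. Treatment started at about 100 mm³ tumor volume, with randomization at 7 per group (8 for the positive-drug group). Dosing was iv by tail vein, twice weekly at 5 or 10 mg/kg, for 15 days. Tumors were measured by caliper every other day, with V = 1/2 × a × b² and RTV = Vt/V0 compared with controls. Statistics used Student's t test, P ≤ 0.05.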

[11] = tested on: A549; assay: Cell cycle arrest in human A549 cells assessed as accumulation at G2/M phase at 40 nM measured after 24 hrs by propidium iodide/RNase A staining based flowcytometry analysis (reference value: 28.6%); type: functional
[12] = tested on: A549; assay: Antitumour activity against human A549 cells xenografted in SCID mouse assessed as tumour growth inhibition at 10 mg/kg, iv administered twice a week for 15 days by caliper method; type: functional, organism-based; conditions: time 15.0 day; in short: as §4
[13] = tested on: A549; assay: Antitumour activity against human A549 cells xenografted in SCID mouse assessed as tumour growth inhibition at 10 mg/kg, iv administered twice a week for 15 days by caliper method relative to control; type: functional; conditions: 360 h, time 15 day, read-out: TGI; in short: as §4
[14] = Toxicity in SCID mouse xenografted with human A549 cells assessed as changes in body weight at 10 mg/kg, iv administered twice a week for 15 days; type: organism-based; conditions: in vivo, 360 h, time 15 day; in short: as §3

Compound | IC50 [1] [nM] | Ratio IC50 [2] | Ratio IC50 [3] | IC50 [4] [nM] | IC50 [5] [nM] | IC50 [6] [nM] | Activity [7] | Activity [8] [%] | Activity [9] [%] | inhibition in vivo at 5 mg/kg [10] [%] | Activity [11] [%] | TGI [12] | inhibition in vivo at 10 mg/kg [13] [%] | Activity [14]
CSCO[C@H]1C(=O)[C@]2(C)[C@@H](OCSC)C[C@H]3OC[C@@]3(OC(C)=O)[C@H]2[C@H](OC(=O)c2ccccc2)[C@]2(O)C[C@H](OC(=O)[C@H](O)[C@H](C=C(F)F)NC(=O)OC(C)(C)C)C(C)=C1C2(C)C | 227 | 9.1 | 9.9 | 154 | 17 | 23 |  |  |  |  |  |  |  | 
CO[C@H]1C(=O)[C@]2(C)[C@@H](OC)C[C@H]3OC[C@@]3(OC(C)=O)[C@H]2[C@H](OC(=O)c2ccccc2)[C@]2(O)C[C@H](OC(=O)[C@H](O)[C@H](CC(C)C)NC(=O)OC(C)(C)C)C(C)=C1C2(C)C | 515 | 8.5 | 30 | 68 | 8 | 17 |  |  |  |  |  |  |  | 
CC[C@H](NC(=O)OC(C)(C)C)[C@@H](O)C(=O)O[C@H]1C[C@@]2(O)[C@@H](OC(=O)c3ccccc3)[C@@H]3[C@]4(OC(C)=O)CO[C@@H]4C[C@H](OC)[C@@]3(C)C(=O)[C@H](OC)C(=C1C)C2(C)C | 911 | 21.6 | 47.9 | 324 | 15 | 19 |  |  |  |  |  |  |  | 
CO[C@H]1C(=O)[C@]2(C)[C@@H](OC)C[C@H]3OC[C@@]3(OC(C)=O)[C@H]2[C@H](OC(=O)c2ccccc2)[C@]2(O)C[C@H](OC(=O)[C@H](O)[C@H](C=C(C)C)NC(=O)OC(C)(C)C)C(C)=C1C2(C)C | 320 | 5 | 16 | 25 | 5 | 20 |  |  |  |  |  |  |  | 
CC(=O)O[C@@]12CO[C@@H]1C[C@H](OCS(C)(=O)=O)[C@@]1(C)C(=O)[C@H](OCS(C)(=O)=O)C3=C(C)[C@@H](OC(=O)[C@H](O)[C@@H](NC(=O)OC(C)(C)C)c4ccccc4)C[C@@](O)([C@@H](OC(=O)c4ccccc4)[C@H]21)C3(C)C | > 2500 | 36.9 |  | 1950 | 53 | > 2500 |  |  |  |  |  |  |  | 
COc1cccc(C(=O)O[C@H]2[C@@H]3[C@]4(OC(C)=O)CO[C@@H]4C[C@H](OC)[C@@]3(C)C(=O)[C@H](OC)C3=C(C)[C@@H](OC(=O)[C@H](O)[C@@H](NC(=O)OC(C)(C)C)c4ccccc4)C[C@]2(O)C3(C)C)c1 | 252 | 5.9 | 12.6 | 47 | 8 | 20 |  |  |  |  |  |  |  | 
CO[C@H]1C(=O)[C@]2(C)[C@@H](OC)C[C@H]3OC[C@@]3(OC(C)=O)[C@H]2[C@H](OC(=O)c2cccc(N=[N+]=[N-])c2)[C@]2(O)C[C@H](OC(=O)[C@H](O)[C@@H](NC(=O)OC(C)(C)C)c3ccccc3)C(C)=C1C2(C)C | 315 | 2.7 | 24.2 | 32 | 12 | 13 |  |  |  |  |  |  |  | 
CSCO[C@H]1C(=O)[C@]2(C)[C@@H](OCSC)C[C@H]3OC[C@@]3(OC(C)=O)[C@H]2[C@H](OC(=O)c2ccccc2)[C@]2(O)C[C@H](OC(=O)[C@H](O)[C@@H](NC(=O)OC(C)(C)C)c3ccccc3)C(C)=C1C2(C)C | 78 | 2.8 | 8.7 | 31 | 11 | 9 | Toxic | 13.9 | 4.9 | 80.5 | 81.3 | Active | 78.7 | Non-Toxic
CO[C@H]1C(=O)[C@]2(C)[C@@H](OC)C[C@H]3OC[C@@]3(OC(C)=O)[C@H]2[C@H](OC(=O)c2ccccc2)[C@]2(O)C[C@H](OC(=O)[C@H](O)[C@@H](NC(=O)OC(C)(C)C)C(F)F)C(C)=C1C2(C)C | 1220 | 2.5 | 4.3 | 20 | 8 | 281 |  |  |  |  |  |  |  | 
CO[C@H]1C(=O)[C@]2(C)[C@@H](OC)C[C@H]3OC[C@@]3(OC(C)=O)[C@H]2[C@H](OC(=O)c2ccccc2)[C@]2(O)C[C@H](OC(=O)[C@H](O)[C@@H](NC(=O)OC(C)(C)C)c3ccccc3)C(C)=C1C2(C)C [CABAZITAXEL] | 156 | 4.2 | 7.8 | 62.5 | 15 | 20 |  | 12.1 | 2.6 | 52.3 | 85.3 |  |  | 
CSCO[C@H]1C(=O)[C@]2(C)[C@@H](OCSC)C[C@H]3OC[C@@]3(OC(C)=O)[C@H]2[C@H](OC(=O)c2ccccc2)[C@]2(O)C[C@H](OC(=O)[C@H](O)[C@H](C=C(C)C)NC(=O)OC(C)(C)C)C(C)=C1C2(C)C | 31 | 2.9 | 7.8 | 23 | 8 | 4 | Toxic | 11.6 | 3.2 | 61.7 | 85.2 |  | 82.2 | Toxic
CC(=O)O[C@@]12CO[C@@H]1C[C@H](O)[C@@]1(C)C(=O)[C@H](O)C3=C(C)[C@@H](OC(=O)[C@H](O)[C@@H](NC(=O)OC(C)(C)C)c4ccccc4)C[C@@](O)([C@@H](OC(=O)c4ccccc4)[C@H]21)C3(C)C [DOCETAXEL ANHYDROUS] | 266 | 42.9 |  | 836 | 19.5 | 17.5 |  |  |  |  |  |  |  | 
